In ChEMBL document CHEMBL3632607, “Identification and SAR of Glycine Benzamides as Potent Agonists for the GPR139 Receptor” (ACS Med Chem Lett, 2015):
Activity calls are given as the source filed them. No cut-off for these calls is given here.

What was measured:
[1] = target: T1, Probable G-protein coupled receptor 139 (Homo sapiens, UniProt Q6DWJ6); assay: Agonist activity at human GPR139 receptor expressed in HEK293 cells assessed as calcium mobilization by FLIPR assay; type: functional, cell-based
T1 sequence (Q6DWJ6 whole entry): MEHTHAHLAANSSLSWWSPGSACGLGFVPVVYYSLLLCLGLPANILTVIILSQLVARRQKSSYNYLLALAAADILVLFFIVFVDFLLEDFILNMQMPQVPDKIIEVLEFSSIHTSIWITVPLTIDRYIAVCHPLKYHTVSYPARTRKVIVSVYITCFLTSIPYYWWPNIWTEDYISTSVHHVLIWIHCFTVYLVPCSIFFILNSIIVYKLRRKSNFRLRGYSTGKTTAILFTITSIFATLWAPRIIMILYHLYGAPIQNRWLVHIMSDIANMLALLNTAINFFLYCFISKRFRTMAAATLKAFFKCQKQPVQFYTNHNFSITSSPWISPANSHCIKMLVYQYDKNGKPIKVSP

[2] = Aqueous solubility of the compound in 30 mM phosphate buffer at pH 2 after 3 days; type: physicochemical
[3] = Oral bioavailability in Sprague-Dawley rat at 5 mg/kg; type: ADME, organism-based; conditions: in vivo
[4] = AUC in Sprague-Dawley rat at 1 mg/kg, iv and 5 mg/kg, po; type: ADME, organism-based; conditions: in vivo
Cytochrome P450 2C9 = Cytochrome P450 2C9 (Homo sapiens, UniProt P11712); assay: Inhibition of CYP2C9 in human liver microsomes using diclofenac as substrate up to 10 uM by LC-MS/MS analysis; type: ADME
[5] = Volume of distribution at steady state in Sprague-Dawley rat at 1 mg/kg, iv and 5 mg/kg, po; type: ADME, organism-based; conditions: in vivo, read-out: Vdss
[6] = Aqueous solubility of the compound in 30 mM phosphate buffer at pH 7 after 3 days; type: physicochemical
[7] = Extraction ratio in rat liver microsomes at 1 uM after 1 hr by LC-MS/MS analysis; type: ADME; conditions: read-out: ERH
In short: (§1)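 Extraction ratio is in vitro microsomal clearance divided by Q, the species-specific hepatic blood flow (human or rat).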

[8] = Fraction unbound in rat plasma at 0.1 to 10 uM after 6 hrs by LC-MS/MS analysis; type: ADME, cell-free
[9] = Clearance in Sprague-Dawley rat at 1 mg/kg, iv; type: ADME, organism-based; conditions: in vivo
[10] = Efflux ratio of apparent permeability from basolateral to apical side to apical to basolateral side in MDCK cells; type: ADME, cell-based, Canis lupus familiaris; conditions: dog
In short: (§2)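 Permeability was measured in MDR1-transfected Madin Darby canine kidney (MDR1-MDCK) cells. Papp is given in units of 1 × 10–6 cm/s. The efflux ratio is Papp basal-to-apical divided by Papp apical-to-basal.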

[11] = target: T2, Probable G-protein coupled receptor 139 (Homo sapiens) (UniProt Q6DWJ6); assay: Total binding affinity to human GPR139 receptor expressed in CHO-TRex cells at 10 nM after 60 mins by scintillation counting; type: cell-based
T2 sequence (whole entry): T1 sequence (Q6DWJ6 whole entry)
In short: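 Whole CHO-TRex cells stably expressing human GPR139 were incubated with 10 nM of the tritiated ligand to measure total binding. Nonspecific binding was defined by blocking with 10 μM of an unlabelled reference GPR139 agonist. Specific binding was taken as total minus nonspecific.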

[12] = Extraction ratio in human liver microsomes at 1 uM after 1 hr by LC-MS/MS analysis; type: ADME; conditions: read-out: ERH; in short: as §1
Cytochrome P450 3A4 = Cytochrome P450 3A4 (Homo sapiens, UniProt P08684); assay: Inhibition of CYP3A4 in human liver microsomes using midazolam as substrate up to 10 uM by LC-MS/MS analysis; type: ADME
Cytochrome P450 2C8 = target: T3, Cytochrome P450 2C8 (Homo sapiens, UniProt P10632); assay: Inhibition of CYP2C8 in human liver microsomes using paclitaxel as substrate up to 10 uM by LC-MS/MS analysis; type: ADME
T3 sequence (P10632 whole entry): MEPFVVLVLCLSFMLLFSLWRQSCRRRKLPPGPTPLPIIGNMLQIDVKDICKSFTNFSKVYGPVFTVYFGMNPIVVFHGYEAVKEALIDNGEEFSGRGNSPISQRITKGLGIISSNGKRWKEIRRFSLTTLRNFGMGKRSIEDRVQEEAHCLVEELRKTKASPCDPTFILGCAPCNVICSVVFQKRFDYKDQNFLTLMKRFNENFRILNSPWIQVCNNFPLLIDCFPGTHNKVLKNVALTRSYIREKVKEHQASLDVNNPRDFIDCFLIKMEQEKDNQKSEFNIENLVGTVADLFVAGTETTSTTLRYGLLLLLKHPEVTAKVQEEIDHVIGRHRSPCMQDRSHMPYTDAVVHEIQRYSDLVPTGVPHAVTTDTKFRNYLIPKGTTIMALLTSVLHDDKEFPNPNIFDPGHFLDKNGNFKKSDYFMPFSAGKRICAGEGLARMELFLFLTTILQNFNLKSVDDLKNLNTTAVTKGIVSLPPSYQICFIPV

Cytochrome P450 1A2 = target: T4, Cytochrome P450 1A2 (Homo sapiens, UniProt P05177); assay: Inhibition of CYP1A2 in human liver microsomes using phenacetin as substrate up to 10 uM by LC-MS/MS analysis; type: ADME
T4 sequence (P05177 whole entry): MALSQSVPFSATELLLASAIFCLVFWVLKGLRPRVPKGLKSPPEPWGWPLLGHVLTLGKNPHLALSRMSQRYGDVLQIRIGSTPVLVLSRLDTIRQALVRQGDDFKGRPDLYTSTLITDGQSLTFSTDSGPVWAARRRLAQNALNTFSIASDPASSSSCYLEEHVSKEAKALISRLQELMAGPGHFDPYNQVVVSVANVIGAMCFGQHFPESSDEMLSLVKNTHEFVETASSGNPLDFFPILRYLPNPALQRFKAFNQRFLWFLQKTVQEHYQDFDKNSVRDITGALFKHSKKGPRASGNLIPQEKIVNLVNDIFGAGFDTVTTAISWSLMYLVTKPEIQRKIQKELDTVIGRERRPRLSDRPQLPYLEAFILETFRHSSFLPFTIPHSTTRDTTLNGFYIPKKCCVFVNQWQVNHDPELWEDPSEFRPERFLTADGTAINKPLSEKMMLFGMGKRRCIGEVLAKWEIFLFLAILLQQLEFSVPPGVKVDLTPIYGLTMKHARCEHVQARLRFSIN

[13] = Half life in Sprague-Dawley rat at 1 mg/kg, iv; type: ADME, organism-based; conditions: in vivo
[14] = Apparent permeability of the compound in MDCK cells; type: ADME, cell-based, Canis lupus familiaris; conditions: dog; in short: as §2
[15] = Cmax in Sprague-Dawley rat at 5 mg/kg, po; type: ADME, organism-based; set-up: dose 5 mg/kg, route oral; conditions: in vivo
[16] = Fraction unbound in rat brain at 0.1 to 10 uM after 6 hrs by LC-MS/MS analysis; type: ADME, tissue-based
Cytochrome P450 2C19 = Cytochrome P450 2C19 (Homo sapiens, UniProt P33261); assay: Inhibition of CYP2C19 in human liver microsomes using S-mephenytoin as substrate up to 10 uM by LC-MS/MS analysis; type: ADME
Cytochrome P450 2D6 = Cytochrome P450 2D6 (Homo sapiens, UniProt P10635); assay: Inhibition of CYP2D6 in human liver microsomes using dextromethorphan as substrate up to 10 uM by LC-MS/MS analysis; type: ADME
[17] = Fraction unbound in human plasma at 0.1 to 10 uM after 6 hrs by LC-MS/MS analysis; type: ADME, cell-free
[18] = Ratio of drug level in brain to plasma in Sprague-Dawley rat at 1 mg/kg, iv and 5 mg/kg, po; type: ADME, organism-based; conditions: read-out: BPR
[19] = target: T5, Protein Gpr142 (Rattus norvegicus) (UniProt F1LWD8); assay: Agonist activity at rat GPR142 receptor
T5 sequence (whole entry): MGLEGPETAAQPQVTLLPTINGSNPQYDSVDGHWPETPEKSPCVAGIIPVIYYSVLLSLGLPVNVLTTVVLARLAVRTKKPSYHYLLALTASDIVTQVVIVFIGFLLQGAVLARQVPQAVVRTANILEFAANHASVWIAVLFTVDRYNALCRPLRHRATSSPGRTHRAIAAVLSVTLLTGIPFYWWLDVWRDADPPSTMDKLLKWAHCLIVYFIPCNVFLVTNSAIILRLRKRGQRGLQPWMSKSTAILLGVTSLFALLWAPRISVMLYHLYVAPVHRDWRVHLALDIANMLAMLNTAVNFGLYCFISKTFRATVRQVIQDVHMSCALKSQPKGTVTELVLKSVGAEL

Chain of Cytochrome P450 2C19 (P33261 whole entry): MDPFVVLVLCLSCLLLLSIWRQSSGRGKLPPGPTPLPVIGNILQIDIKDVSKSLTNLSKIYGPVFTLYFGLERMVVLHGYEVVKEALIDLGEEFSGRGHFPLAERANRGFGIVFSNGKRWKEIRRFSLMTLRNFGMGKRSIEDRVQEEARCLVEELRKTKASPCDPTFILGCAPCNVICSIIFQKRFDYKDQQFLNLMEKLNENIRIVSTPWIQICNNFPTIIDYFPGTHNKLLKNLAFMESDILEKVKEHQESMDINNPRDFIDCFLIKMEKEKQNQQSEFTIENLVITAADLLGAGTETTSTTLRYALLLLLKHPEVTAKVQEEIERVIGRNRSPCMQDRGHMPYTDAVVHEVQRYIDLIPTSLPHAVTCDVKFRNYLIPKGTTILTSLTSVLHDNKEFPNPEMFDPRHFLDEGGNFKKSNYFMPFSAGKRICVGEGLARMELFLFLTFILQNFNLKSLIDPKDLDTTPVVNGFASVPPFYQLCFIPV
Chain of Cytochrome P450 2C9 (P11712 whole entry): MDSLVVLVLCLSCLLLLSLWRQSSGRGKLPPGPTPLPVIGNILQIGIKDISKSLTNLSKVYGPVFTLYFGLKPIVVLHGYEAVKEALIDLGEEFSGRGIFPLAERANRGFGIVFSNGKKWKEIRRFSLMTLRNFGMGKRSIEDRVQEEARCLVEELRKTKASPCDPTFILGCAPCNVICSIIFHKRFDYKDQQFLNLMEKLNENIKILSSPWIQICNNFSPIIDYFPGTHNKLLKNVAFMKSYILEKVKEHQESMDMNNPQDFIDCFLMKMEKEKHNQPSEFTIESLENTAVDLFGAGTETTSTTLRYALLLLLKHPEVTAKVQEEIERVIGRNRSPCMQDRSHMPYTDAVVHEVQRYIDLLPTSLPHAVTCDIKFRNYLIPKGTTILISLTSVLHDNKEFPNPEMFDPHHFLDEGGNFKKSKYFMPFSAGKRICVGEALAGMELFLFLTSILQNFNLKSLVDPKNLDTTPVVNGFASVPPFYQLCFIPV
Chain of Cytochrome P450 2D6 (P10635 whole entry): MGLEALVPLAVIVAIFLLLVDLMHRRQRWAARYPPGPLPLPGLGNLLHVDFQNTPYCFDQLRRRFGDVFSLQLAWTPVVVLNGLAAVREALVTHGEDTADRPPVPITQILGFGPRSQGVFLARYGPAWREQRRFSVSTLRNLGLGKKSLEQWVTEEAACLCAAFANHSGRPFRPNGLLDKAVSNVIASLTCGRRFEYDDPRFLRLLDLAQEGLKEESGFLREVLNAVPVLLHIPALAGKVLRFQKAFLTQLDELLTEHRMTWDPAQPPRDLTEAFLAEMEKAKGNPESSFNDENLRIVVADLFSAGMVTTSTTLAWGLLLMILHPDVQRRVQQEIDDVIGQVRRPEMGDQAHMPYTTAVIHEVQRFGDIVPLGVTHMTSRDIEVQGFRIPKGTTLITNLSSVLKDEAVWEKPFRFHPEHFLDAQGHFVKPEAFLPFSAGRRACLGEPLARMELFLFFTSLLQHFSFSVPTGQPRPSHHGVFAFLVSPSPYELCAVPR
Chain of Cytochrome P450 3A4 (P08684 whole entry): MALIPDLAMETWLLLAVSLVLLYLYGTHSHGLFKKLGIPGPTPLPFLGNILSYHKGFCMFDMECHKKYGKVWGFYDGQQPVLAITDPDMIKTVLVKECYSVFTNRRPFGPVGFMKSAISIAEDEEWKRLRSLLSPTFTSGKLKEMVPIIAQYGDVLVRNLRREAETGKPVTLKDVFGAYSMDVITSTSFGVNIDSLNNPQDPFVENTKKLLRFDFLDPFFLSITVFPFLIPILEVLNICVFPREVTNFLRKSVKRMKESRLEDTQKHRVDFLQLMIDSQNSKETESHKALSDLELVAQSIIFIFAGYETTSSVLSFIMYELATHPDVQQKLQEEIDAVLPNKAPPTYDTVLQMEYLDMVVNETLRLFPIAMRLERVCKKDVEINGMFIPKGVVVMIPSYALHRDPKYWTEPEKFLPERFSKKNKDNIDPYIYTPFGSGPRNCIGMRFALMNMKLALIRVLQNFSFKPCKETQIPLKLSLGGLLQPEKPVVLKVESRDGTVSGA

SMILES: COc1cccc(C(=O)N[C@@H](CO)C(=O)N[C@@H](C)c2ccccc2)c1
- EC50 [1]: 283 nM

SMILES: C[C@H](NC(=O)CNC(=O)c1ccc(Cl)cc1)c1ccccc1
- EC50 [1]: 118 nM

SMILES: C[C@H](NCCNC(=O)c1cccc(Cl)c1)c1ccccc1
- EC50 [1]: > 10000 nM

SMILES: C[C@H](NC(=O)CNC(=O)c1cccc(C#N)c1)c1ccccc1
- EC50 [1]: 59 nM

SMILES: C[C@H](NC(=O)CNC(=O)c1cccc(F)c1)c1ccccc1
- EC50 [1]: 54 nM

SMILES: C[C@H](NC(=O)CNC(=O)c1cc(Cl)cc(Br)c1)c1ccccc1
- EC50 [1]: 78 nM

SMILES: COc1cccc(C(=O)N[C@@H](Cc2ccccc2)C(=O)N[C@@H](C)c2ccccc2)c1
- EC50 [1]: 10000 nM

SMILES: COc1cccc(C(=O)N[C@H](C)C(=O)N[C@@H](C)c2ccccc2)c1
- EC50 [1]: 440 nM

SMILES: COc1cccc(C(=O)NCC(=O)N[C@H](C)c2ccccc2)c1
- EC50 [1]: 1700 nM

SMILES: C[C@H](NC(=O)CNC(=O)c1ccccc1Cl)c1ccccc1
- EC50 [1]: 150 nM

SMILES: Cc1cccc(C(=O)NCC(=O)N[C@@H](C)c2ccccc2)c1
- EC50 [1]: 24 nM

SMILES: COc1cc(OC)cc(C(=O)NCC(=O)N[C@@H](C)c2ccccc2)c1
- EC50 [1]: 32 nM

SMILES: C[C@H](NC(=O)CNC(=O)c1cccc(C(F)(F)F)c1)c1ccccc1
- EC50 [1]: 52 nM

SMILES: C[C@H](NC(=O)CNC(=O)c1cccc(Cl)c1)c1ccccc1
- solubility at 72 h [2]: > 35 µM
- bioavailability [3]: 49%
- AUC [4]: 683 ng·h/mL
- inhibition (INH) (Cytochrome P450 2C9): Not Active
- Vd [5]: 2.1 L/kg
- solubility at 72 h [6]: > 35 µM
- hepatic extraction ratio at 1 h, 1 µM [7]: 0.4
- fraction unbound at 6 h, up to 10 µM [8]: 0.25
- clearance [9]: 53 mL/min/kg
- efflux ratio [10]: 1.7
- Activity [11]: Active
- hepatic extraction ratio at 1 h, 1 µM [12]: 0.3
- inhibition (INH) (Cytochrome P450 3A4): Not Active
- inhibition (INH) (Cytochrome P450 2C8): Not Active
- inhibition (INH) (Cytochrome P450 1A2): Not Active
- half-life [13]: 2.5 h
- Papp [14]: 32 ×10⁻⁶ cm/s
- Cmax [15]: 317 ng/mL
- fraction unbound at 6 h, up to 10 µM [16]: 0.09
- inhibition (INH) (Cytochrome P450 2C19): Not Active
- inhibition (INH) (Cytochrome P450 2D6): Not Active
- fraction unbound at 6 h, up to 10 µM [17]: 0.1
- Kp [18]: 1.2
- Activity [19]: inactive

SMILES: C[C@H](NC(=O)CNC(=O)c1cccc(OC(F)(F)F)c1)c1ccccc1
- EC50 [1]: 46 nM

SMILES: CC(NC(=O)CSC(=O)c1ccccc1)c1ccccc1 (stereo not given)
- EC50 [1]: 670 nM

SMILES: C[C@H](NC(=O)CNC(=O)c1cc(F)cc(Cl)c1)c1ccccc1
- EC50 [1]: 24 nM

SMILES: C[C@H](NC(=O)CNC(=O)c1cc(Cl)ccc1Cl)c1ccccc1
- EC50 [1]: 40 nM

SMILES: C[C@H](NC(=O)CNC(=O)c1ccc(Cl)c(Cl)c1)c1ccccc1
- EC50 [1]: 193 nM

SMILES: COc1cccc(C(=O)NCC(=O)N[C@@H](C)c2ccccc2)c1
- solubility at 72 h [2]: > 35 µM
- EC50 [1]: 33 nM
- inhibition (INH) (Cytochrome P450 2C9): Not Active
- solubility at 72 h [6]: > 35 µM
- hepatic extraction ratio at 1 h, 1 µM [7]: 0.8
- fraction unbound at 6 h, up to 10 µM [8]: 0.36
- efflux ratio [10]: 5.5
- hepatic extraction ratio at 1 h, 1 µM [12]: 0.3
- inhibition (INH) (Cytochrome P450 3A4): Not Active
- inhibition (INH) (Cytochrome P450 2C8): Not Active
- inhibition (INH) (Cytochrome P450 1A2): Not Active
- Papp [14]: 16 ×10⁻⁶ cm/s
- fraction unbound at 6 h, up to 10 µM [16]: 0.16
- inhibition (INH) (Cytochrome P450 2C19): Not Active
- inhibition (INH) (Cytochrome P450 2D6): Not Active
- fraction unbound at 6 h, up to 10 µM [17]: 0.14

SMILES: COc1cc(OC)cc(C(=O)NNC(=O)Nc2cccc3ccccc23)c1
- EC50 [1]: 43 nM

SMILES: C[C@@H](NC(=O)CNC(=O)c1cccc(Cl)c1)c1ccccc1
- EC50 [1]: 2100 nM

SMILES: C[C@H](NC(=O)CNCc1cccc(Cl)c1)c1ccccc1
- EC50 [1]: > 10000 nM

SMILES: COc1cccc(C(=O)N[C@@H](C)C(=O)N[C@@H](C)c2ccccc2)c1
- EC50 [1]: 66 nM

SMILES: C[C@H](NC(=O)CNC(=O)c1cccc(Cl)c1Cl)c1ccccc1
- EC50 [1]: 52 nM

SMILES: C[C@H](NC(=O)CNC(=O)c1cc(Cl)cc(Cl)c1)c1ccccc1
- EC50 [1]: 46 nM

SMILES: C[C@H](NC(=O)CNC(=O)c1ccccc1)c1ccccc1
- EC50 [1]: 162 nM
